# Measured values published in paper PMC7059817 (Biomolecules & Therapeutics, 2019).
# How the values were obtained:
# preformed Aβ1–42 fibrils [1] = biological target: T1, preformed Aβ1–42 fibrils (Homo sapiens, UniProt P05067); assay: Aβ1–42 disaggregation assay; type: biochemical
# In short: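 Fibrils preformed by incubating 20 μM recombinant human Aβ1–42 with 5 μM ThT in PBS buffer (pH 7.40), 37°C, 24 h. Test compound then added at final 10, 2, 0.4, 0.08 μM, or DMSO control, and incubated a further 7 h at 37°C. ThT fluorescence read every 2.5 min (ex 460/em 508 nm). EC50 from curves of percent change in ThT intensity versus concentration. Four independent experiments, duplicate samples; mean ± SEM.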
# [2] = biological target: Recombinant human Aβ1–42 peptide (Homo sapiens, UniProt P05067); assay: Aβ1–42 aggregation assay; type: biochemical
# Chain of Recombinant human Aβ1–42 peptide (P05067 672-713): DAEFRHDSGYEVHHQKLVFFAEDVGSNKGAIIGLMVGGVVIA
# In short: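 Recombinant human Aβ1–42 (HFIP-treated) dissolved in DMSO, diluted into PBS (50 mM NaH2PO4, 100 mM NaCl, pH 7.40); final 20 μM Aβ1–42 with 5 μM ThT ± test compound at 10, 2, 0.4, 0.08 μM (from 10 mM DMSO stocks). Incubated 37°C for 24 h; ThT fluorescence read every 10 min, ex 460/em 508 nm. IC50 from concentration-response curves; mean ± SEM, 4 independent experiments.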
# Aβ1–42 fibrils = Aβ1–42 fibrils (Homo sapiens, UniProt P05067); assay: SDS-PAGE electrophoresis and immunoblotting with anti-Aβ antibody 6E10; details: 25 μM fibrils with 25 μM amentoflavone, glutaraldehyde cross-linked
# Chain of Aβ1–42 fibrils (P05067 672-713): as above
# preformed Aβ1–42 fibrils [3] = biological target: T1, preformed Aβ1–42 fibrils; assay: Atomic force microscopy imaging of preformed Aβ1–42 fibrils; details: 25 μM fibrils with 25 μM amentoflavone, 1 h
# T1 sequence (P05067 672-713): as above
EC50 (preformed Aβ1–42 fibrils [1]),IC50 [2],"Time to decline of ThT fluorescent intensity after addition (preformed Aβ1–42 fibrils [1]; concentration-dependent decline, preformed Aβ1–42 fibrils)","Time to lowering of ThT fluorescent intensity after the treatment (preformed Aβ1–42 fibrils [1]; concentration-dependent, preformed Aβ1–42 fibrils)",SMILES,Conversion of Aβ1–42 fibrils to oligomers and monomers (immunoblot) (Aβ1–42 fibrils),Structural change of preformed Aβ1–42 fibrils (AFM) (preformed Aβ1–42 fibrils [3])
> 10000 nM,8700 ± 1210 nM,,,"COc1cc(O)c2c(=O)cc(-c3ccc(O)cc3)oc2c1-c1cc(-c2cc(=O)c3c(O)cc(O)cc3o2)ccc1O [Sotetsuflavone, sotetsuflavone]",,
2040 ± 790 nM,290 ± 10 nM,,,COc1cc(O)c2c(=O)cc(-c3ccc(O)c(-c4c(O)cc(O)c5c(=O)cc(-c6ccc(O)cc6)oc45)c3)oc2c1 [Sequoiaflavone],,
> 10000 nM,1800 ± 380 nM,,,"COc1ccc(-c2cc(=O)c3c(O)cc(O)c(-c4cc(-c5cc(=O)c6c(O)cc(O)cc6o5)ccc4OC)c3o2)cc1 [Isoginkgetin, isoginkgetin]",,
590 ± 190 nM,260 ± 30 nM,≤ 30 min,≤ 1 h,"O=c1cc(-c2ccc(O)c(-c3c(O)cc(O)c4c(=O)cc(-c5ccc(O)cc5)oc34)c2)oc2cc(O)cc(O)c12 [Amentoflavone, amentoflavone]",did not increase the conversion of Aβ1–42 fibrils to oligomers and monomers,conformational changes of the fibrils into amorphous Aβ1–42 aggregates
2450 ± 1280 nM,1530 ± 200 nM,,,"COc1ccc(-c2cc(=O)c3c(O)cc(O)cc3o2)cc1-c1c(O)cc(O)c2c(=O)cc(-c3ccc(O)cc3)oc12 [Bilobetin, bilobetin]",,
6810 ± 4080 nM,4920 ± 1310 nM,,,"COc1cc(O)c2c(=O)cc(-c3ccc(OC)c(-c4c(O)cc(O)c5c(=O)cc(-c6ccc(O)cc6)oc45)c3)oc2c1 [Ginkgetin, ginkgetin]",,
